*1 amine or outer side, *2 acyl side, *3 side chain or, on linkers, in order; H or OH if unused. Where a SMILES comes first, the peptide text is derived from it. Side-chain parts run from the residue outwards. [ ]: non-standard residue; d: D form. The star is where a group is joined. ξ: configuration not given here. Thz(5,5-Me2) = CC1(C)SCN[C@@H]1C(=O)O; NMeF = CN[C@@H](Cc1ccccc1)C(=O)O; NH(2-Me-phenyl) = Cc1ccccc1N*; ξF = NC(Cc1ccccc1)C(=O)O; Boc = CC(C)(C)OC(=O)*; CO = O=C([*:1])[*:2]
Key:
[1] = target: T1, Cholecystokinin receptor type A (Rattus norvegicus, UniProt P30551); experiment: Concentration inhibiting [3H]propionyl-CCK-8 binding to cholecystokinin type A receptor of rat pancreatic membranes.
T1 sequence (P30551 whole entry): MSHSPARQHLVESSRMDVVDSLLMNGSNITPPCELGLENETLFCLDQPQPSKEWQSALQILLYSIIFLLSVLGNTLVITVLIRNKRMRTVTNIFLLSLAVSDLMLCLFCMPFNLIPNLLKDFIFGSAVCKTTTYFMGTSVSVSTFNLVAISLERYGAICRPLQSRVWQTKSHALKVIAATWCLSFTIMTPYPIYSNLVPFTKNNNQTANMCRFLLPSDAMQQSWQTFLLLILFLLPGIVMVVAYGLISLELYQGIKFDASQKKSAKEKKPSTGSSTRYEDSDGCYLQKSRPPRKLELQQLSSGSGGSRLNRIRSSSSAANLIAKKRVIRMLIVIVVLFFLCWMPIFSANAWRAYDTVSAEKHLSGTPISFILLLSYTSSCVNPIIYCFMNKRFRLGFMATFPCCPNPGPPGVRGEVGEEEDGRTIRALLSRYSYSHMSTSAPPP
Procedure, shortened: (§1)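 Solubilized membranes from fresh pancreas of fasted rats (CCK-A). Competition against [3H]propanoyl-CCK-8. Nonspecific binding defined with 1 μM native CCK-8 and subtracted. IC50 is the concentration inhibiting 50% of total specific binding, from log-probit analysis. Actives confirmed in duplicate experiments.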

[2] = target: T2, Gastrin/cholecystokinin type B receptor (Bos taurus, UniProt P79266); experiment: Concentration inhibiting [3H]propionyl-CCK-8 binding to cholecystokinin type B receptor of bovine striatum.; type: tissue-based
T2 sequence (P79266 whole entry): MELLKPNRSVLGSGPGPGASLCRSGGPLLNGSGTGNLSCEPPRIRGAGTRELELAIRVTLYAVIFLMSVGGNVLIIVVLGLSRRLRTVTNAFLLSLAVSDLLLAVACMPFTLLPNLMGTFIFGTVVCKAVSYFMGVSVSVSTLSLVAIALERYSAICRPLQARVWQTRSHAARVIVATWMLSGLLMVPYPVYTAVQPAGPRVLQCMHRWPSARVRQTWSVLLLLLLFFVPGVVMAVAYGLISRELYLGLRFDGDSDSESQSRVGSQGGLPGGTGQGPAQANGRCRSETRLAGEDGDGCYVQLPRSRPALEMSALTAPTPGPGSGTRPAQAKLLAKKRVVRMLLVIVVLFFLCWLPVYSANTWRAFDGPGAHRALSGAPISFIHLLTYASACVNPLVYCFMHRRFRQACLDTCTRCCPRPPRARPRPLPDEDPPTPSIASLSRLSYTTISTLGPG
Procedure, shortened: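 CCK-B binding used solubilized bovine striatal membranes and [3H]propanoyl-CCK-8 displacement. Nonspecific binding was taken with 1 μM native CCK-8 and subtracted. IC50, the concentration giving 50% inhibition of total specific binding, was obtained by log-probit analysis. Actives were confirmed in duplicate experiments.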

Rattus norvegicus [3] = experiment: Dose required to inhibit the food intake by 50% in rats at a dose of 320 ug/kg ip; type: functional
Procedure, shortened: (§2)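 Male Sprague–Dawley rats (200–250 g), meal-fed. "1-2-1": trained 4–5 days on two 1-h meals 2 h apart; ip dosing 15 min before first meal, n=5–6. "Overnight fasted": n=5–7, ip vehicle or drug, food offered 1 h. Intake as % of saline control over first hour; t-test vs control; ED50 by log-probit.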

Rattus norvegicus [4] = experiment: Suppression of food intake in rats when administered intraperitoneally; type: functional; procedure, shortened: as §2
[5] = target: T1, Cholecystokinin receptor type A; experiment: Inhibitory activity against cholecystokinin type A receptor from rat pancreas binding assay; procedure, shortened: as §1
Rattus norvegicus [6] = experiment: Dose required to inhibit the food intake by 50% in rats after intraperitoneal administration; type: functional; conditions: ip; procedure, shortened: as §2

## CSCC[C@H](NC(=O)[C@H](Cc1ccc(OS(=O)(=O)O)cc1)NC(C)=O)C(=O)NCC(=O)N[C@@H](Cc1c[nH]c2ccccc12)C(=O)N[C@@H](CCSC)C(=O)N1CSC(C)(C)[C@@H]1C(=O)N[C@@H](Cc1ccccc1)C(N)=O [listing 1 of 2 here]
[1]
  IC50: 314 nM
[2]
  IC50: 6160 nM

## CSCC[C@H](NC(=O)[C@H](Cc1ccc(OS(=O)(=O)O)cc1)NC(C)=O)C(=O)NCC(=O)N[C@@H](Cc1c[nH]c2ccccc12)C(=O)N[C@@H](CCSC)C(=O)N1CSC(C)(C)[C@@H]1C(=O)N[C@@H](Cc1ccccc1)C(N)=O [listing 2 of 2 here]
Rattus norvegicus [3]
  ED50: > 0.32 mg/kg
Rattus norvegicus [4]
  Control: 66%

## CSCC[C@H](NC(=O)[C@H](Cc1ccc(OS(=O)(=O)O)cc1)NC(C)=O)C(=O)NCC(=O)N[C@@H](Cc1c[nH]c2ccccc12)C(=O)N[C@@H](CCSC)C(=O)N1CSC(C)(C)[C@H]1C(=O)N[C@@H](Cc1ccccc1)C(N)=O [listing 1 of 2 here]
[1]
  IC50: 0.05 nM
[2]
  IC50: 2310 nM

## CSCC[C@H](NC(=O)[C@H](Cc1ccc(OS(=O)(=O)O)cc1)NC(C)=O)C(=O)NCC(=O)N[C@@H](Cc1c[nH]c2ccccc12)C(=O)N[C@@H](CCSC)C(=O)N1CSC(C)(C)[C@H]1C(=O)N[C@@H](Cc1ccccc1)C(N)=O [listing 2 of 2 here]
Rattus norvegicus [3]
  ED50: 0.0044 mg/kg

## Cc1ccccc1NC(=O)NCCCC[C@H](NC(=O)[C@H](Cc1c[nH]c2ccccc12)NC(=O)OC(C)(C)C)C(=O)N[C@@H](CC(=O)O)C(=O)N(C)[C@@H](Cc1ccccc1)C(N)=O (Boc-WK([CO-NH(2-Me-phenyl)])D[NMeF]-NH2)
[5]
  IC50: 0.05 nM

## Cc1ccccc1NC(=O)NCCCC[C@H](NC(=O)[C@H](Cc1c[nH]c2ccccc12)NC(=O)OC(C)(C)C)C(=O)N1CSC(C)(C)[C@H]1C(=O)NC(Cc1ccccc1)C(N)=O (stereo not given in full) (Boc-WK([CO-NH(2-Me-phenyl)])[Thz(5,5-Me2)][ξF]-NH2)
[5]
  IC50: 59 nM
Rattus norvegicus [6]
  ED50: 0.085 mg/kg
